# From PubChem BioAssay
# sPLA2-III inh: Inhibits HGIII-sPLA2 liposome hydrolysis, primary screen; Q9NZ20; 0.56% of 370,000 active; QFRET BODIPY PC-A2 liposome hydrolysis, fluorescence; inhibition, % at 12.2 µM; AID 743126;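 active = inhibition above mean plus 3 SD of compounds lying within the high and low control bounds, cut at about 19% in these data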;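 note: 0% = median of test compound wells and 100% = no enzyme DMSO wells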
# PLC-beta3 inh: PLC-beta3 (human) inhibition, primary screen; Purified PLC-beta3, fluorogenic substrate, fluorescence; AID 720704; Q01970; inhibition, % at 12.2 µM; 0.18% of 370,000 active; in the data active = inhibition above about 11%;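 note: 0% = median of compound wells on plate and 100% = full blocker control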
# Target sequence (Q01970 whole entry, looked up): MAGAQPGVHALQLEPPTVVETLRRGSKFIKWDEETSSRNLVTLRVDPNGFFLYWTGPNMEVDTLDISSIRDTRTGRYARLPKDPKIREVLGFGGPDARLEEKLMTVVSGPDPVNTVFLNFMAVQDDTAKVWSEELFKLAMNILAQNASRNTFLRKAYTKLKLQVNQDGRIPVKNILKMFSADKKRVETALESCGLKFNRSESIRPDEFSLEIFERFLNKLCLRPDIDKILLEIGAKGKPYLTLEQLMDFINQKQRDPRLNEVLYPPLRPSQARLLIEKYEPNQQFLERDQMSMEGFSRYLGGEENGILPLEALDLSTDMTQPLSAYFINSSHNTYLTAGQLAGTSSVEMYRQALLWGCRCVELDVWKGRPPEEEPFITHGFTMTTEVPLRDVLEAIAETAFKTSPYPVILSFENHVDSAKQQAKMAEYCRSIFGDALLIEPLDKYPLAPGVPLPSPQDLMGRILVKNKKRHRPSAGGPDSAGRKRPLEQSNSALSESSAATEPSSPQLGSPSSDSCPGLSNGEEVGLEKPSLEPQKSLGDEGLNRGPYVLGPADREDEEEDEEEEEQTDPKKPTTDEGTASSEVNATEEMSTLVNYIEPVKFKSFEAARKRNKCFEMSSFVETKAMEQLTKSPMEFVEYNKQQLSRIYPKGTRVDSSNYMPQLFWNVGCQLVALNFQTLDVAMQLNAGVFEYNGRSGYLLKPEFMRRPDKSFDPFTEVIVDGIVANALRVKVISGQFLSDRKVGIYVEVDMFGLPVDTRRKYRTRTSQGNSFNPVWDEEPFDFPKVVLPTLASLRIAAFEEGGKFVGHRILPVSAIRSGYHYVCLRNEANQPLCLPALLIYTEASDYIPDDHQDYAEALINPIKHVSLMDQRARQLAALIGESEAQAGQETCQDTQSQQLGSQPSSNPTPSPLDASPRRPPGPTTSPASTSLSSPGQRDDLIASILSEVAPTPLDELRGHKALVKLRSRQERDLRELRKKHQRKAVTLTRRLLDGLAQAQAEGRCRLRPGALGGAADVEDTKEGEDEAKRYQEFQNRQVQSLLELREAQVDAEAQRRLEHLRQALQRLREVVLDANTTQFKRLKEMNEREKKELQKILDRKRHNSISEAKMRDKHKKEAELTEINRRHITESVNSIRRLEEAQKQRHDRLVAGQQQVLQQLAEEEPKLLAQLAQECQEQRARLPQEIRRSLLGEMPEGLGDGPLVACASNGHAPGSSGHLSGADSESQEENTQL
# Tb MetRS inh: blocks T. brucei methionyl-tRNA synthetase activity; 0.4% of 360,000 active; purified T. brucei MetRS, ATP depletion, Kinase-Glo luminescence; inhibition, % at 11.9 µM; AID 624268;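 active = inhibition above a per-plate cutoff of the control wells' mean inhibition plus 3 SD, cut at about 5.5% in these data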;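 note: 0% = DMSO wells median and 100% = median of wells with control inhibitor compound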
#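 Dosing: 11.9 µM single point; system: parasite MetRS enzyme; technique: luminescence of leftover ATP; times: 15 min enzyme-compound preincubation, 2 h reaction, 10 min detection, 25 °C; replicates: each compound tested once; read-out basis: percent inhibition relative to median high and low control wells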
# PLCg1 inh: inhibitors of human phospholipase C gamma1; P19174; purified PLC-gamma1, fluorogenic substrate, fluorescence; inhibition, % at 12.2 µM; 0.84% of 370,000 active; in the data active = inhibition above about 9.5%
# Tb MetRS conf: Trypanosoma brucei MetRS inhibition confirmed | shares compounds with Tb MetRS inh | T. brucei MetRS enzyme, luminescence (ATP depletion) | inhibition, % at 11.9 µM | 93% of 1,400 active | AID 624412; in the data active = inhibition above about 7%
# Jurkat cytotox: kills Jurkat cells in T. brucei MetRS counterscreen; Jurkat cells viability, ATP luminescence; 12% of 1,400 active; shares compounds with Tb MetRS inh; inhibition, % at 8.3 µM; in the data active = inhibition above about 15%;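 note: 0% = vehicle and 100% = reference inhibitor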
# TbMetRS FP orth: T. brucei MetRS inhibition, orthogonal assay; shares compounds with Tb MetRS inh; inhibition, % at 11.9 µM; 44% of 1,400 active; purified T. brucei MetRS, fluorescence polarization; AID 651607; in the data active = inhibition above about 17%;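 note: 0% = vehicle wells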
# * = called active by the depositor; . = no result given. An excerpt weighted towards active compounds, which were near 1.9% of everything screened.
SMILES,sPLA2-III inh,PLC-beta3 inh,Tb MetRS inh,PLCg1 inh,Tb MetRS conf,Jurkat cytotox,TbMetRS FP orth
COc1ccc(NC(=O)c2cc3c(C)nn(-c4ccccc4)c3s2)cc1,-15.9,-24.1,.,-15.8,.,.,.
CC(=O)c1cccc(NC(=O)Cn2cnc(S(=O)(=O)N3CCCCC3)c2)c1,-1.8,-2.9,0.6,1.3,.,.,.
COCCCN1C(=O)[C@H](CC(=O)NCCCCc2ccccc2)[C@]2(C(=O)OC)CCCCC=C12,-3.2,2.8,.,3.8,.,.,.
O=C(N[C@@H]1C[C@@H]2O[C@@H](CO)CC[C@@H]2O[C@@H]1CCc1ccc(-c2ccccc2)cc1)c1cnccn1,-13.3,-3.3,.,4.2,.,.,.
CN(CC(=O)Nc1ccc(F)c(F)c1F)C(=O)c1ccc(-n2cncn2)c([N+](=O)[O-])c1,-5.6,-4.1,7.7*,-3.6,32.9*,-6.5,17.1*
COc1ccccc1CCC(=O)Nc1cccc(S(=O)(=O)N2CCCCCC2)c1,-44.6,-1.6,5.7*,3.1,27.7*,-4.5,14.1
Fc1ccccc1CSCc1nc2ccccc2[nH]1,-0.6,-4.5,0.6,0.2,.,.,.
CCCC[C@H]1C2CC(OC(=O)Nc3cccc(F)c3)C(C2)[C@H]2CCCCN21 (stereo not given in full),8.3,4.0,.,3.7,.,.,.
COC(=O)[C@H]1C[C@@]2(N3CCCCC3)c3ccccc3N[C@H]2N1S(=O)(=O)c1ccc(C)cc1,11.7,-3.6,.,2.1,.,.,.
C[C@@H]1C[C@H]2[C@@H](C)C(=O)N3[C@H](c4ccccc4)[C@H](C)C[C@H]3[C@@H](C)C(=O)N2[C@@H]1c1ccccc1,7.1,-4.5,.,2.6,.,.,.
O=C(CCCC1=NS(=O)(=O)c2ccccc2N1)OCc1ccc(Cl)cc1,-16.1,-5.4,20.2*,-0.4,44.2*,1.9,13.8
COC(=O)C1=C(N)Oc2cc(C)n(Cc3ccco3)c(=O)c2C1c1cccc(Cl)c1 (stereo not given),-9.1,-2.3,52.1*,-0.4,5.5,4.5,2.1
N#Cc1ccc(/C=C2\CC3(OC(=O)C4CCCCC4)CCCN2C3)cc1 (stereo not given),-5.9,-6.0,.,-3.7,.,.,.
C1=C(CCNc2ncnc3c2[nH]c2ccccc23)CCCC1,-39.5,-25.1,79.2*,-17.9,97.5*,55.9*,75.7*
COc1cc2c(cc1OC)CSC1C(=O)N(C)C(SC2)C(=O)N1C,-1.2,-1.6,.,-2.2,.,.,.
Cc1cccc(-n2ncc3c(NC(C)C)ncnc32)c1,9.4,-3.1,0.3,-2.3,.,.,.
COc1ccc(NC(=S)N2CCN(c3ccccc3)CC2)c(OC)c1,7.4,1.4,-0.8,-0.3,.,.,.
O=C(NCc1nc2ccccc2[nH]1)c1cccc(S(=O)(=O)N2CCCC2)c1,4.0,0.9,7.9*,1.4,19.0*,-6.5,14.4
C[C@H]1CN(C(=O)OC(C)(C)C)CCN1c1ccc(N2CC[C@H](O)C2)c(C#N)c1,10.2,-167.0,.,-127.9,.,.,.
CN1CCN(C(CNC(=O)Nc2ccc(Cl)cc2)c2ccc(F)cc2)CC1 (stereo not given),-1.4,-5.8,28.0*,0.7,52.2*,8.8,28.5*
Cc1nccn1CC(O)COc1ccc(Cl)cc1Cl (stereo not given),-3.6,-8.5,9.5*,4.3,11.3*,7.5,-2.3
COc1ccc(/C=N/n2c(=O)[nH]c3c([nH]c4ccc(Br)cc43)c2=O)cc1CN1CCOCC1,4.5,-1.0,6.2*,-3.2,13.9*,10.6,8.8
O=C(NCC1COc2ccccc2O1)c1ccc(-n2cncn2)c([N+](=O)[O-])c1 (stereo not given),-0.2,-4.4,19.4*,-1.5,57.7*,-2.3,30.7*
Cc1ccc(C2CCC3(CCC(=O)N3CCOC(=O)Nc3ccc(F)cc3)CC2)cc1 (stereo not given),11.5,-2.0,.,1.4,.,.,.
COC(=O)C1=C(C)N(Cc2ccccc2C(F)(F)F)C(=NCc2ccccc2C(F)(F)F)NC1c1ccc(F)cc1 (stereo not given),-4.8,5.5,.,1.8,.,.,.
SMILES,sPLA2-III inh,PLC-beta3 inh,Tb MetRS inh,PLCg1 inh,Tb MetRS conf,Jurkat cytotox,TbMetRS FP orth
Clc1ccc([C@H]2OC[C@@]3(CNC4CCCCC4)CS[C@H](c4ccc(Cl)cc4)N23)cc1,7.0,1.8,.,1.3,.,.,.
CC(C)(Oc1ccc(Cl)cc1)C(=O)OCc1nc2ccsc2c(=O)[nH]1,-10.8,1.4,20.0*,1.5,64.1*,3.0,37.9*
O=S(=O)(c1ccc(Br)cc1)N1CCCC1c1nc2ccccc2s1 (stereo not given),-4.9,0.2,-1.4,4.7,.,.,.
Cc1ccc(NC(=O)CN(C)C(=O)CCSc2ccc(F)cc2)cc1,-10.0,-4.7,42.8*,-20.4,80.4*,3.2,60.1*
CN(C)S(=O)(=O)c1cc(NC(=O)c2ccc(-n3ccnc3)c([N+](=O)[O-])c2)ccc1Cl,-10.8,-9.4,9.9*,0.2,21.9*,33.6*,13.7
C=CCN1C(=O)c2n[nH]c(COC)c2C1c1ccc(Br)cc1 (stereo not given),-10.8,3.9,.,3.9,.,.,.
Brc1cnc2nc(SCc3nc4ccccc4[nH]3)[nH]c2c1,-9.1,-41.9,57.0*,-18.2,85.1*,-2.4,64.7*
COc1cc(C(=O)O/N=C(\N)Cc2ccc([N+](=O)[O-])cc2)cc(OC)c1OC,2.5,-5.9,0.6,-2.9,.,.,.
Cc1cc(C)n(-c2nnc(C)n2/N=C/c2cc(Br)ccc2OCc2ccccc2)n1,-0.8,-1.0,6.4*,0.4,1.3,-2.1,3.7
CCN(CC(=O)NC1CCS(=O)(=O)C1)C(=O)COc1ccccc1-c1ccccc1 (stereo not given),3.6,2.4,-0.2,1.3,.,.,.
COc1ccc(CCCNC(=O)C2(C)Cc3c(-c4cccc(C(N)=O)c4)ccnc3O2)cc1 (stereo not given),-10.6,4.5,6.6*,-2.5,4.9,49.2*,0.8
O=C(NCc1cccnc1)c1ccc2sc([C@@H]3O[C@H](CO)[C@H](O)[C@H](O)[C@H]3O)nc2c1,-0.9,-1.2,-0.4,0.2,.,.,.
CC(C)NC(=O)CSc1ccccc1C(=O)N1CCN(S(=O)(=O)/C=C/c2ccccc2)CC1,6.8,-9.5,0.0,0.6,.,.,.
COC(=O)c1cccc(NC(=O)Cn2nnc3ccccc32)c1,2.9,1.7,14.0*,0.0,26.7*,-0.6,15.5
C=CCc1cccc(CNc2nc3ccccc3n2CCC)c1O,-10.5,1.5,18.5*,8.2,31.2*,5.3,18.0*
O=C(Nc1ccc(Br)cc1)c1cccc(N2C(=O)C3C4C=CC(C4)C3C2=O)c1 (stereo not given),-30.8,-12.2,0.4,13.5*,.,.,.
O=C(CCc1c[nH]c2ccccc12)Nc1ccc(Oc2cccnc2)cc1,-34.2,-0.8,.,-1.4,.,.,.
COC(=O)[C@]12C[C@H](CC(=O)NCCc3ccccc3OC)C(=O)N(Cc3ccccc3)C1=C[C@H](COCc1ccccc1)O[C@@H]2C,-18.2,0.2,.,-0.2,.,.,.
CSCC[C@H](NC(=O)COc1ccc(Cl)cc1Cl)c1nc2ccccc2[nH]1,-9.1,8.9,11.8*,0.8,24.1*,5.2,10.6
COC(=O)C1CN(Cc2cn(Cc3ccc(OC)cc3)nn2)CCS(=O)(=O)N1Cc1ccc(F)cc1 (stereo not given),-3.1,3.1,.,-0.7,.,.,.
O=C(N/C(=C\c1cccnc1)c1nc2ccccc2[nH]1)c1cccc(Br)c1,-3.7,-4.6,66.3*,-7.0,80.3*,-3.1,57.3*
